Source: publication PMC6997517 (EBioMedicine, 2020)

Experiments:
TLR4 [1] = experiment: Cytokine ELISA, LPS-stimulated RAW264.7 cells; format: cell-based, murine; conditions: n ≥ 3
Procedure, shortened: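 Murine macrophages seeded at 2 × 10^5/well (96-well) or 5 × 10^5/well (24-well) and grown overnight, then treated with test compound and LPS. After 24 h treatment, secreted IFN-β was measured by pre-coated mouse IFN-β ELISA. Mouse IL-6 and mouse TNF-α were measured by ELISA kits.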

RAW264.7 cells = experiment: MTT cell viability, RAW264.7 cells; format: cell-based, murine; conditions: ≤50 µM
Procedure, shortened: (§1)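 MTT colourimetric viability assay. HEK-Blue hTLR4 cells (high-glucose DMEM, 10% FBS, normocin) seeded at 5 × 10^4/well. RAW264.7 cells seeded at 2 × 10^5/well. Both grown overnight before exposure to test compound.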

TLR4 [2] = experiment: Western blot, LPS-stimulated RAW264.7 cells; format: cell-based, murine; conditions: for expression of MAPKs: Supp Fig. 1c (p-ERK, p-JNK, p-p38)
Procedure, shortened: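 Total protein extracted with M-PER reagent and quantified by BCA. Membranes incubated with primary antibodies overnight at 4 °C, washed in PBS/0·1% Tween 20, then HRP-conjugated secondary (1:1000) for 2 h. Bands detected by enhanced chemiluminescence, with β-actin as loading reference.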

HEK-Blue™ hTLR4 cells = experiment: MTT cell viability, HEK-Blue hTLR4 cells; format: cell-based, human; conditions: n ≥ 3
Procedure, shortened: as §1

[3] = test system: multiple TLR signalling pathways; conditions: ref [44]; cited from earlier work
[4] = test system: TLR4 (HEK-Blue™ hTLR4 cells); experiment: SEAP activity assay; format: cell-based, human; conditions: LPS-stimulated; absorbance at 620 nm; n ≥ 3
Procedure, shortened: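 Seeded at 2 × 10^5/well (24-well) and grown overnight, then treated with a range of test-compound concentrations with or without LPS. Supernatants heat-treated at 65 °C for 10 min. SEAP (NF-κB reporter) detected with HEK-Blue detection medium.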

[5] = test system: mice with IMQ-induced psoriasis-like disease; experiment: Histology and immunohistochemistry of back skin, psoriasis model; format: in vivo, mouse (C57BL/6); conditions: immunohistochemistry
Procedure, shortened: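 Back-skin lesions from imiquimod-treated C57BL/6 mice fixed in 4% paraformaldehyde, paraffin-embedded and sectioned at 7 μm. H&E staining used for epidermal/dermal thickness, measured by microscopy. Immunohistochemistry done with HRP/DAB detection using primary antibodies to CD68, CD4 and IL-17.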

CIA mice = experiment: Collagen-induced arthritis; format: in vivo, mouse (DBA/1 J); conditions: TIP3 10 nmol/g or MTX 2 mg/kg, i.p. daily from day 22
Procedure, shortened: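 Male DBA/1J mice (6–7 weeks, 20–23 g) immunised at tail base with 100 μg chicken type II collagen in an equal volume of complete Freund's adjuvant (day 0), boosted day 20. Groups of n = 7. Test compound (2·5 or 10 nmol/g) or methotrexate (2 mg/kg) in saline given i.p. once daily from day 22. Body weight, paw volume and arthritis index tracked. […] (maximum 16), twice weekly.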

Compound | LPS-induced TNF-α secretion (TLR4 [1]) | cell viability (RAW264.7 cells) | Iκ-Bα degradation (TLR4 [2]) | phosphorylation of p65 subunit of NF-κB (p-p65) (TLR4 [2]) | expression of MAPKs (TLR4 [2]) | also measured
KKWKMRRNQFWIKIQR [CPP, reference compound] | did not have any modulatory effect on TNF-α secretion | did not affect the cell viability at ≤50 µM | neither peptide inhibited Iκ-Bα degradation | neither peptide inhibited Iκ-Bα degradation, phosphorylation of the p65 subunit of NF-κB (p-p65) | neither peptide inhibited Iκ-Bα degradation, phosphorylation of the p65 subunit of NF-κB (p-p65), or the expression of mitogen-activated protein kinase (MAPKs) | 
TIPLLS [TIP2] |  |  |  |  |  | cell viability / cytotoxicity (HEK-Blue™ hTLR4 cells; 12·5 to 50 μM): did not show any significant cytotoxicity; cell viability / cytotoxicity (HEK-Blue™ hTLR4 cells; high concentration, 100 μM): slight cytotoxicity; TLR signalling inhibition [3]: TIP1, but not TIP2, abrogates multiple TLR signalling pathways; inhibition of LPS-induced SEAP activity (NF-κB) [4]: TIP3, but not TIP2, hampered the LPS-induced SEAP activity
CN(Cc1cnc2nc(N)nc(N)c2n1)c1ccc(C(=O)N[C@@H](CCC(=O)O)C(=O)O)cc1 [MTX, methotrexate, reference compound] |  |  |  |  |  | overexpression of CD4 in skin [5]: just as in the MTX-treated group; overexpression of CD68 in skin [5]: just as in the MTX-treated group; overexpression of IL-17 in skin [5]: just as in the MTX-treated group; loss of body weight (CIA mice): not observed; arthritis index (CIA mice; maximal score 16): significantly decreased; relative paw volume (large paw volume) (CIA mice; plethysmometer): TIP3 (10 nmol/g)- and MTX-injected mice did not
DYDVCVCH [TIP3 w/o CPP] | did not have any modulatory effect on TNF-α secretion | did not affect the cell viability at ≤50 µM | neither peptide inhibited Iκ-Bα degradation | neither peptide inhibited Iκ-Bα degradation, phosphorylation of the p65 subunit of NF-κB (p-p65) | neither peptide inhibited Iκ-Bα degradation, phosphorylation of the p65 subunit of NF-κB (p-p65), or the expression of mitogen-activated protein kinase (MAPKs) | 
